Test results: PMC12004261 (RSC Medicinal Chemistry, 2025)
“Also recorded” adds a separate entry of the source.

Key:
[1] = molecular target: α-Syn (Lewy bodies in PD, GCIs in MSA) (Homo sapiens, UniProt P37840); experiment: Nuclear emulsion; assay type: binding; conditions: 5 nM and 15 nM, listed as [^3H]M503-1619
Procedure, shortened: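 Fresh-frozen PD and MSA cryosections (16 μm) were quenched for lipofuscin with TrueBlack in 70% EtOH and immunostained for pS129 α-Syn. Sections were incubated with 5 or 15 nM tritiated test compound in 30 mM Tris–HCl pH 7.4 for 2 h at 37 °C, then given graded Tris/ethanol washes. Emulsion-dipped slides were exposed 4 days in the dark and developed. Silver grains were imaged by brightfield alongside fluorescence.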

[2] = Radiometabolite study of venous blood plasma; assay type: in vivo, rhesus monkey; conditions: 7.5 min post-injection
Procedure, shortened: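 Plasma from a 26-year-old male rhesus macaque was sampled during a PET scan after IV injection of 105 MBq of the 11C-labelled test compound. The animal was anaesthetised with ketamine/dexmedetomidine and maintained on isoflurane. Venous blood was spun 5 min at 3000g and the plasma deproteinised with acetonitrile 1:1. Reverse-phase C18 HPLC used 65% 0.1 M ammonium formate/35% acetonitrile at 1.2 mL min−1. An in-line radio-detector measured parent fraction by standard retention time.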

Brain PET imaging study = assay type: in vivo, cynomolgus macaque; conditions: cynomolgus monkey
Procedure, shortened: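 Male cynomolgus macaque (8.5 kg), ketamine 10–20 mg kg−1 induction, kept on 40% N2O/60% O2 with 1.0–1.5% isoflurane. After a positioning scan and a 45 min transmission scan for attenuation, ~350 MBq of the 11C-labelled test compound was given by limb-vein catheter. Two-hour dynamic scan, filtered back projection with corrections, co-registration to a monkey MRI template, whole-brain VOI. SUV normalised to body weight and injected dose.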

[3] = molecular target: CBD brain tissue homogenates (Homo sapiens, UniProt P10636); experiment: Saturation binding assay of [^3H]M503-1619 in CBD brain tissue homogenates
CBD brain tissue homogenates, sequence (P10636 561-708 limits assumed): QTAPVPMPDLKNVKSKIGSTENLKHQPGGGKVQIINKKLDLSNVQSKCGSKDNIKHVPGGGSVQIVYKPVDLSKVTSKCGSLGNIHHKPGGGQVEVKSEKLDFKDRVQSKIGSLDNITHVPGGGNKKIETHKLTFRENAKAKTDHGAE
Procedure, shortened: (§1)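 Frozen brain homogenate in pH 7.0 PBS, diluted to a final 100 μg tissue per mL. Contained ~1 nM tritiated test compound plus 0.2–1000 nM unlabelled compound and 0.25% DMSO (final). Incubated 60 min at room temperature, GF/B filtration, three PBS washes, scintillation counting after standing overnight. Nondisplaceable binding set with ~1 μM unlabelled compound; bound corrected for diluted specific activity. KD from Scatchard slope, Bmax from x-intercept; at least triplicate.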

[4] = Total-body PET imaging study; assay type: in vivo, rhesus macaque; conditions: rhesus monkey
[5] = molecular target: AD brain tissue homogenates; experiment: Saturation binding assay of [^3H]M503-1619 in AD brain tissue homogenates; design: species or system human; conditions: AD tissue (n = 4), mean ± SD
Procedure, shortened: as §1

[6] = molecular target: PSP brain tissue homogenates (Homo sapiens, UniProt P10636); experiment: Saturation binding assay of [^3H]M503-1619 in PSP brain tissue homogenates
PSP brain tissue homogenates, sequence (P10636 561-698 limits assumed): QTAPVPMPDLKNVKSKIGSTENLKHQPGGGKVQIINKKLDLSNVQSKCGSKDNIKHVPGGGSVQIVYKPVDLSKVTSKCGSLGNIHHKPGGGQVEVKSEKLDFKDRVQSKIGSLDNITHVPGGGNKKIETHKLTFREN
Procedure, shortened: as §1

[7] = molecular target: PD brain tissue homogenates (Homo sapiens, UniProt P37840); experiment: Saturation binding assay of [^3H]M503-1619 in PD brain tissue homogenates
Procedure, shortened: as §1

synthetic α-Syn fibrils = synthetic α-Syn fibrils (Homo sapiens, UniProt P37840); experiment: Saturation binding assay of [^3H]M503-1619 in α-Syn fibrils

COc1ccc(NC(=O)c2cnc(N3CCN(c4ccccn4)CC3)nc2N)cc1 [M503-1619, 4-Amino-N-(4-methoxyphenyl)-2-(4-(pyridin-2-yl)piperazin-1-yl)pyrimidine-5-carboxamide]
High-resolution autoradiography: binding to GCIs ([1]; MSA brain tissue sections): not to GCIs present in MSA; also recorded: not on GCIs in MSA brain | High-resolution autoradiography: binding to Lewy bodies ([1]; PD brain tissue sections): target engagement of [^3H]M503-1619 to Lewy bodies in PD brain; also recorded: accumulation of silver grains on Lewy bodies in PD | Parent (%) [2]: 57% | Time of peak uptake of the whole brain (Brain PET imaging study): 2 to 3 min | Whole brain peak to 60 min ratio (Brain PET imaging study): 3.2 | Peak uptake of the whole brain, standardized uptake value (SUV) (Brain PET imaging study; whole brain): 2.3 | Kd [3]: 94 ± 13 nM | Bmax ([3]; CBD tissue (n = 3)): 540 ± 130 nM | Time of peak uptake of the whole brain [4]: 2 to 3 min | Whole brain peak to 60 min ratio [4]: 3.2 | Peak uptake of the whole brain, standardized uptake value (SUV) ([4]; whole brain): 2.5 | Kd [5]: 37 ± 2 nM | Kd [6]: 55 ± 3 nM | Bmax ([6]; PSP tissue (n = 4)): 399 ± 24 nM | Kd [7]: 2.5 ± 0.3 nM | Bmax ([7]; PD tissue (n = 4)): 59 ± 10 nM | Selectivity vs. tau ([7]; α-Syn vs. tau): 10–20 fold | Kd (synthetic α-Syn fibrils): 4.4 ± 1 nM | Bmax (synthetic α-Syn fibrils; α-Syn fibrils (n = 4)): 1156 ± 112 nM
